# SENP7 inh: SENP7 protease inhibitors, primary screen, biochemical, luminescence, uHTS; Sentrin-specific protease 7 (Homo sapiens), Q9BQF6; recombinant SENP7, Z-RLRGG-aminoluciferin luminescence, 40 min; inhibition, % at 5 µM; 1.5% of 330,000 active;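 active means inhibition above about 50% at the single test dose, limit read from the data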;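 further: plate controls were DMSO with enzyme for no effect and no enzyme buffer wells for full effect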
# Target sequence (Q9BQF6 706-1050 limits assumed): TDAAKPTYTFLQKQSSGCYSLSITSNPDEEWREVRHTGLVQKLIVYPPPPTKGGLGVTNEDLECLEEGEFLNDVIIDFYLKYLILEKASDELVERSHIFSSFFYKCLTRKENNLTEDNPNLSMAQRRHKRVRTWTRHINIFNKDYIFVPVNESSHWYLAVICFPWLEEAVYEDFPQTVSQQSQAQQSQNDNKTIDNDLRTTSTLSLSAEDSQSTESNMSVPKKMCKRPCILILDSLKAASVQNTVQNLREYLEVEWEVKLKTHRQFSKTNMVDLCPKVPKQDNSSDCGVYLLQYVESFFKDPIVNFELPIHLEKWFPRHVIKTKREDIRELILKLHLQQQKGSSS
# Platelet DG rel: inhibitors of platelet dense granule secretion, primary screen, cell-based, MLPCN, human platelets. human platelet-rich plasma, SFLLRN dense granule ATP release, luminescence. inhibition, %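 (compounds screened at 7.5 µM in platelet-rich plasma)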. 0.22% of 300,000 active. AID 1663, 2009;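 active means mean replicate score, as percent of positive control, at or above 50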
# SENP6 inh: SENP6 protease inhibitors, primary screen, biochemical, luminescence, uHTS | AID 2599, 2010 | Recombinant SENP6 catalytic domain, aminoluciferin luminescence | inhibition, % at 10 µM | Sentrin-specific protease 6 (Homo sapiens), Q9GZR1 | 1.8% of 330,000 active;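 active means inhibition above about 50% at the single tested dose, limit read from the data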;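 further: plate controls were DMSO wells with enzyme for no effect and DMSO wells lacking enzyme for full effect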
# SENP8 block-1: human SENP8 protease inhibitors, primary screen, biochemical, fluorescence, Nedd8 protein substrate, uHTS. Sentrin-specific protease 8 (Homo sapiens), Q96LD8. recombinant SENP8. inhibition, % at 20 µM. 0.64% of 360,000 active. AID 602440, 2012; in the data active means inhibition mostly above about 40%, no sharp cut-off; inactive means mostly below about 27%
# SENP8 block-2: SENP8 protease inhibitors, primary screen, biochemical, luminescence | Sentrin-specific protease 8 (Homo sapiens), Q96LD8 | purified SENP8, Z-RLRGG-aminoluciferin cleavage | inhibition, % at 10 µM | 1.2% of 330,000 active | AID 2540, 2010; in the data active means inhibition above about 50%
# SENP1 inh: human SENP1 catalytic domain inhibitors, primary screen, biochemical, FRET, uHTS; Sentrin-specific protease 1 (Homo sapiens), Q9P0U3; recombinant SENP1 catalytic domain, CyPet-SUMO1-YPet FRET cleavage; inhibition, % at 10 µM; 0.21% of 360,000 active;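 active means inhibition at least 30% at 10 µM, raw YFP signal under a set limit, fluorescence ratio 0.5 to 1.5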;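 further: 0% = enzyme with DMSO and 100% = no enzyme wells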
# Target sequence (Q9P0U3 419-644 limits assumed): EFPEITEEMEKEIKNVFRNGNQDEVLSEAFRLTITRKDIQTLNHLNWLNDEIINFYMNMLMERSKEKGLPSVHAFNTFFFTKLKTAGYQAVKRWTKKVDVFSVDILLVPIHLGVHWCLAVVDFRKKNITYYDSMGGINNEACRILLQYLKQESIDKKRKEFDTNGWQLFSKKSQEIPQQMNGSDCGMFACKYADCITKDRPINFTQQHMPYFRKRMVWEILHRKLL
#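 Assay system – human recombinant His6-tagged SENP1 catalytic domain enzyme · Input – SENP1 enzyme, 20 pM final · Buffer or medium – Tris pH 8 buffer plus EDTA, NaCl, BME, BSA, NP40, catalase · Schedule – 50 min reaction at room temperature · Technique – FRET read of cyan and yellow fluorescence · Control set – no-enzyme wells low, DMSO-plus-enzyme wells high control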
# SENP8 conf: SENP8 protease inhibitors, retest, confirmation, biochemical, luminescence, single concentration; shares compounds with SENP7 inh; AID 488912, 2010; inhibition, % at 12.5 µM; Recombinant SENP8, Z-RLRGG-aminoluciferin luminescence, 60 min; 40% of 6,200 active;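 active means mean inhibition across replicates above about 50%, limit read from the data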
# SENP6 confirm: SENP6 protease inhibitors, confirmation, biochemical, luminescence, single concentration; shares compounds with SENP7 inh; recombinant SENP6, Z-RLRGG-aminoluciferin luminescence; inhibition, % at 12.5 µM; 58% of 6,200 active; AID 488915, 2010
# SENP7 conf: SENP7 protease inhibitors, retest, confirmation, biochemical, luminescence, single concentration. shares compounds with SENP7 inh. recombinant SENP7, Z-RLRGG-aminoluciferin luminescence, 40 min. inhibition, % at 12.5 µM. 69% of 6,200 active. AID 488917, 2010
# Casp3 select: caspase-3 protease inhibitors, confirmation, selectivity assay for SENP inhibitor project, biochemical, single concentration | 60% of 6,200 active | inhibition, % at 12.5 µM | shares compounds with SENP7 inh | purified caspase-3, Z-DEVD-aminoluciferin luminescence, 60 min | AID 488918, 2010;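 active means mean inhibition above about 50%, limit read from the data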;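 further: plate controls were enzyme with DMSO for no effect and wells without caspase-3 for full effect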
# Luc interf: interferes with luciferase luminescence in SENP counter-screen | shares compounds with SENP7 inh | Pre-incubated SENP8/Z-RLRGG-aminoluciferin, luciferase luminescence interference | inhibition, % at 12.5 µM | 39% of 6,200 active | AID 488919;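 active means mean inhibition above about 50% when retested at one dose, limit read from the data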;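 further: plate controls were DMSO wells with completed reaction for no effect and substrate without enzyme for full effect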
# * marks the source's active call; other numbers are inactive results; . = no result shown. Hits are enriched below; roughly 2.6% of the tested compounds scored in any of these assays.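 How the source made its calls, unless noted: active means mean inhibition above about 50% in the one-dose retest (limit read from the data); inactive means the rest.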
SMILES,SENP7 inh,Platelet DG rel,SENP6 inh,SENP8 block-1,SENP8 block-2,SENP1 inh,SENP8 conf,SENP6 confirm,SENP7 conf,Casp3 select,Luc interf
Cc1ccc(-n2nc3ccc(N)cc3n2)cc1C,32.1,-6.2,91.5*,-445.8,81.6*,-25.7,-5.4,94.0*,101.3*,82.4*,52.3*
Nc1ccc(-n2nc3ccccc3n2)cc1,63.8*,1.2,41.3,-452.2,37.5,-123.1,36.3,56.5*,87.4*,60.2*,66.8*
CCN(CC)c1ccc(C=C2SC(=S)NC2=O)cc1,.,.,.,38.5,.,-23.3,.,.,.,.,.
Cc1ccc(C2CCN(C(=O)Nc3ccc(F)cc3)C2)cc1 (stereo unspecified),3.8,10.2,60.9*,12.4,-5.0,2.4,9.4,1.3,13.0,17.7,12.2
O=C1c2ccccc2-c2n[nH]c3cccc1c23,0.3,.,12.7,-393.6,-8.6,-42.0,.,.,.,.,.
CSc1ccccc1NC(=O)Nc1ccc(Cl)cc1,95.8*,-0.2,6.7,13.3,92.3*,0.3,3.2,95.8*,100.7*,85.1*,63.2*
Nc1ccc2oc(-c3ccccn3)nc2c1,2.0,2.1,-6.4,-68.9,-4.6,3.1,.,.,.,.,.
COc1ccc(CC(=O)OCC(=O)NCc2ccc(C)cc2)cc1OC,-0.6,.,3.1,12.6,11.5,-0.1,.,.,.,.,.
COc1ccc(SCC(=O)Nc2ccccc2Cl)cc1,-6.7,-0.7,-2.1,7.7,-4.2,0.6,.,.,.,.,.
N/C(=N\OC(=O)c1ccccc1Cl)c1ccccn1,100.5*,56.0*,96.0*,5.6,93.1*,-0.8,97.3*,97.9*,102.5*,98.4*,96.9*
CC1CCN(c2cc(N(C)CCO)c([N+](=O)[O-])c3nonc23)CC1,90.2*,-2.7,2.2,27.8,4.0,6.3,9.2,6.7,-1.6,-4.7,-7.1
COc1ccc(CCN2CC(C(=O)NCCCc3ccncc3)CCC2=O)cc1 (stereo unspecified),.,.,.,-54.3,.,2.1,.,.,.,.,.
Cc1ccccc1NC(=O)CCC(=O)OCCCC(F)(F)C(F)(F)F,4.5,5.2,-10.2,2.5,-12.3,1.4,.,.,.,.,.
Cc1ccc(S(=O)(=O)N(C)C)cc1-n1c(SCC(=O)Nc2ccccc2)nc2ccccc2c1=O,7.8,-6.6,50.1*,2.8,0.9,0.8,0.4,-5.1,-6.8,-1.7,-4.8
O=C(Nc1ccccc1C(=O)NC1CC1)c1ccccc1F,11.8,.,9.0,6.3,-0.7,-0.5,.,.,.,.,.
COc1cc(OC)cc(C(=O)NC(C(=O)NNC(=O)CN(C)S(=O)(=O)c2ccc(C)cc2)C(C)C)c1 (stereo unspecified),.,.,.,11.1,.,0.3,.,.,.,.,.
CCn1ccc(C(=O)Nc2ccc(N(C)C(C)=O)cc2)n1,-2.3,6.2,7.9,27.6,-5.6,3.1,.,.,.,.,.
O=C1c2ccccc2C(c2nnnn2-c2ccc3c(c2)OCCO3)N1Cc1ccc(F)cc1 (stereo unspecified),.,.,.,16.6,.,2.4,.,.,.,.,.
Cc1cnc(NC(=O)COc2ccc3c(c2)CCC3)s1,44.6,-6.6,52.3*,3.8,13.4,-1.1,-15.0,4.0,21.7,12.8,1.5
COc1cccc(C(=O)Nc2cccc(OCC(=O)O)c2)c1,57.8*,15.8,46.2,4.6,19.1,-0.2,53.1*,48.8,80.6*,84.5*,55.8*
CC1CC(C)(C)CC2(C1)NC(=O)N(CC(=O)N(C)Cc1nc3ccccc3c(=O)[nH]1)C2=O (stereo unspecified),-3.7,.,-8.3,-5.8,-1.2,-1.9,.,.,.,.,.
C[C@H](CO)N1C[C@H](C)[C@@H](CN(C)S(=O)(=O)c2ccc3ccccc3c2)OCc2cnnn2CCCC1=O,.,.,.,-1.9,.,-2.8,.,.,.,.,.
O=C1C(=O)N(Cc2cccnc2)C(c2cccc([N+](=O)[O-])c2)/C1=C(/O)c1ccc2c(c1)OCO2 (stereo unspecified),1.8,8.0,0.7,9.9,-0.1,3.6,.,.,.,.,.
O=C(Nc1nc2c(Cl)cccc2s1)c1ccc([N+](=O)[O-])o1,6.7,6.5,59.2*,4.6,43.3,3.4,35.2,41.8,77.3*,25.7,46.5
O=C(Nc1ccccc1C(=O)N/N=C/c1ccc(O)cc1)c1ccccc1,60.8*,124.0*,64.8*,-127.8,23.3,1.1,-5.3,2.6,80.7*,85.7*,64.3*
SMILES,SENP7 inh,Platelet DG rel,SENP6 inh,SENP8 block-1,SENP8 block-2,SENP1 inh,SENP8 conf,SENP6 confirm,SENP7 conf,Casp3 select,Luc interf
CC1CCC(C(C)C)C(OC(=O)CSc2n[nH]c(=O)[nH]c2=O)C1 (stereo unspecified),-4.4,-0.6,-0.3,4.7,50.8*,0.8,-2.8,5.2,9.2,2.6,-9.1
C/C(=N/NC(=O)c1ccccc1O)c1ccc(N2C(=O)C3CCCCC3C2=O)cc1 (stereo unspecified),21.8,6.3,61.8*,-56.5,-5.8,-1.6,-3.3,-2.4,-8.0,-2.8,-4.0
O=C(O)/C=C/c1ccc2ccccc2n1,-0.5,-3.0,-10.1,12.5,-4.1,1.5,.,.,.,.,.
O=C(OCC(=O)N1CCC(c2ccccc2)=N1)c1ccc([N+](=O)[O-])s1,15.4,-2.3,55.7*,24.8,62.7*,1.5,36.7,74.2*,26.5,9.0,7.1
C=CCOc1ccc(/C=C/C(=O)OCC(=O)N2CCN(C(C)=O)CC2)cc1,-0.5,.,2.2,-6.9,0.7,1.9,.,.,.,.,.
Cc1cc(N2CCOCC2)nc2ccc(NC(=S)N3CCCCC3C)cc12 (stereo unspecified),12.8,2.6,54.7*,-368.2,29.2,-87.8,4.3,6.1,6.8,1.3,3.0
Cc1cc(C(=O)COC(=O)c2cccn2C)c(C)n1Cc1ccco1,66.9*,1.7,66.9*,4.0,63.5*,-0.5,80.9*,80.4*,94.1*,68.4*,-2.7

# Screens from PubChem BioAssay.
